Test results reported in ChEMBL document CHEMBL3244285, “Hypotensive phospholipids. Some stable analogues of Darmstoff” (J Med Chem, 1978).
The source made the active and inactive calls. The rule behind the calls is not given here.

Tests used:
Rattus norvegicus [1] = assay: Toxicity in awake normotensive rat assessed as decrease in heart rate at 2 mg/100 g, iv measured within 2 mins in presence of beta-adrenergic inhibitor propranolol; assay type: organism-based; settings: in vivo
Rattus norvegicus [2] = species: Rattus norvegicus; assay: Hypotensive activity in spontaneous hypertensive rat model measured after 48 hrs; assay type: functional, organism-based
Rattus norvegicus [3] = assay: Toxicity in awake normotensive rat assessed as decrease in heart rate at 1 mg/100 g, iv measured within 2 mins in presence of beta-adrenergic inhibitor propranolol; assay type: organism-based; settings: in vivo
Rattus norvegicus [4] = assay: Hypotensive activity in awake normotensive rat assessed as mean blood pressure at 1 mg/100 g, iv measured within 2 mins (reference value: 125 +/- 16 mmHg); assay type: functional
Rattus norvegicus [5] = assay: Toxicity in awake normotensive rat assessed as cardiac arrest at 4 mg/100 g, iv measured within 2 mins; assay type: organism-based; settings: in vivo
Rattus norvegicus [6] = assay: Toxicity in awake normotensive rat assessed as heart rate at 2 mg/100 g, iv measured within 2 mins (reference value: 420/min); assay type: organism-based; settings: in vivo
Rattus norvegicus [7] = assay: Hypotensive activity in awake normotensive rat assessed as decrease in mean blood pressure at 2 mg/100 g, iv measured within 2 mins in presence of beta-adrenergic inhibitor propranolol; assay type: functional, organism-based
Rattus norvegicus [8] = assay: Hypotensive activity in awake normotensive rat assessed as decrease in mean blood pressure at 1 mg/100 g, iv measured within 2 mins in presence of beta-adrenergic inhibitor propranolol; assay type: functional, organism-based
Rattus norvegicus [9] = assay: Toxicity in awake normotensive rat assessed as heart rate at 1 mg/100 g, iv measured within 2 mins (reference value: 430 +/- 50/min); assay type: organism-based; settings: in vivo
Rattus norvegicus [10] = assay: Toxicity in awake normotensive rat assessed as decrease in heart rate at 2 mg/100 g, iv measured for 10 mins; assay type: organism-based; settings: in vivo
How it was run: (§1)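 Chronically catheterized, unrestrained normotensive rats received iv drug in 0.9% NaCl through the venous catheter. Heart rate was followed continuously on chart records from the arterial strain-gauge trace, from the moment of injection for at least 10 min.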

Rattus norvegicus [11] = assay: Toxicity in awake normotensive rat assessed as decrease in heart rate at 1 mg/100 g, iv measured for 10 mins; assay type: organism-based; settings: in vivo; how it was run: as §1
Rattus norvegicus [12] = species: Rattus norvegicus; assay: Toxicity in spontaneous hypertensive rat model assessed as bradycardia measured after 48 hrs; assay type: organism-based; settings: in vivo
Rattus norvegicus [13] = assay: Hypotensive activity in awake normotensive rat assessed as mean blood pressure at 2 mg/100 g, iv measured within 2 mins (reference value: 125 mmHg); assay type: functional
[14] = Stability of the compound in 0.9% sodium chloride solution at 5 degC measured within 1 hr; assay type: physicochemical
How it was run: (§2)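 Solution stability was tested by storing drug solutions in 0.9% NaCl at 5 °C. At the stated storage times the stored solutions were given iv to catheterized, unrestrained normotensive rats, and blood pressure and heart-rate responses were re-measured by arterial strain gauge.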

[15] = Stability of the compound in 0.9% sodium chloride solution at 5 degC measured after 24 hrs; assay type: physicochemical; how it was run: as §2
Rattus norvegicus [16] = assay: Hypotensive activity in awake normotensive rat assessed as mean blood pressure at 1 mg/100 g, iv measured within 2 mins (reference value: 115 +/- 17 mmHg); assay type: functional
Rattus norvegicus [17] = assay: Toxicity in awake normotensive rat assessed as heart rate at 1 mg/100 g, iv measured within 2 mins (reference value: 430 +/- 40/min); assay type: organism-based; settings: in vivo
Rattus norvegicus [18] = assay: Hypotensive activity in awake normotensive rat assessed as mean blood pressure at 1 mg/100 g, iv measured within 2 mins (reference value: 130 +/- 6.9 mmHg); assay type: functional
Rattus norvegicus [19] = assay: Toxicity in awake normotensive rat assessed as heart rate at 1 mg/100 g, iv measured within 2 mins (reference value: 450 +/- 57/min); assay type: organism-based; settings: in vivo
[20] = Stability of the compound in 0.9% sodium chloride solution at 5 degC measured after 72 hrs; assay type: physicochemical; how it was run: as §2

Structure (SMILES)	Activity (Rattus norvegicus [1])	Activity (Rattus norvegicus [2])	Activity (Rattus norvegicus [3])	Activity (Rattus norvegicus [4])	Activity (Rattus norvegicus [5])	heart rate (Rattus norvegicus [6])	Activity (Rattus norvegicus [7])	Activity (Rattus norvegicus [8])	heart rate (Rattus norvegicus [9])	Activity (Rattus norvegicus [10])	Activity (Rattus norvegicus [11])	Activity (Rattus norvegicus [12])	Activity (Rattus norvegicus [13])	Stability [14]	Stability [15]	Activity (Rattus norvegicus [16])	heart rate (Rattus norvegicus [17])	Activity (Rattus norvegicus [18])	heart rate (Rattus norvegicus [19])	Stability [20]
CCCCCCCCCCCCCCCC1OCC(COP(=O)([O-])O)O1.[Na+] (stereo unspecified)	Toxic	Active	Toxic	100 mmHg	Toxic	250 beats/min	Active	Active	310 beats/min	Toxic	Toxic	Toxic	100 mmHg	Unstable	–	–	–	–	–	–
CCCCCCCCCCCCCCCC1CCC(COP(=O)([O-])O)O1.[Na+] (stereo unspecified)	–	–	Toxic	–	–	–	–	Active	–	–	Toxic	–	–	–	Stable	100 mmHg	350 beats/min	–	–	–
CCCCCCCCCCCCCCCC1CCC(COP(=O)([O-])O)C1.[Na+] (stereo unspecified)	–	–	Toxic	–	–	–	–	Active	–	–	Toxic	–	–	–	–	–	–	120 mmHg	375 beats/min	Stable
